Measurements published in ChEMBL document CHEMBL1154419, “Pharmacodynamic effects of telavancin against methicillin-resistant and methicillin-susceptible Staphylococcus aureus strains in the presence of human albumin or serum and in an in vitro kinetic model” (Antimicrob Agents Chemother, 2007).
Values after ≈ are worked out from the molar mass of the structure shown. Active and inactive are the calls of the source. The rule behind the calls is not given here.

How the values were obtained:
Staphylococcus aureus [1] = assay: Antibacterial activity against methicillin-susceptible Staphylococcus aureus ATCC 13709 after 18 to 24 hrs by macrodilution technique; format: functional
Method in brief: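 Broth macrodilution per CLSI, run in triplicate on separate occasions. Twofold serial drug dilutions in broth, inoculum approx. 5 × 10⁵ CFU/ml, 37°C for 18 to 24 h. MIC taken as the lowest concentration with no visible growth.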

Staphylococcus aureus [2] = assay: Antibacterial activity against methicillin-resistant Staphylococcus aureus ATCC 33591 assessed as change in bacterial burden at 10 mg/liter after 8 hrs; format: functional
Method in brief: (§1)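 In vitro kinetic model: spinner flask with 0.45-μm filter and prefilter, stirred, M-H broth at 37°C, starting inoculum approx. 5 × 10⁵ CFU/ml. Single initial drug dose of 1.0 to 40 mg/liter, with flow set to give a half-life of approx. 8 h. Viable counts at 0, 2, 4, 6, 8, 12 and 24 h. Duplicate runs per strain and concentration.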

Staphylococcus aureus [3] = assay: Antibacterial activity against methicillin-susceptible Staphylococcus aureus ATCC 13709 assessed as change in bacterial burden at 2.5 mg/liter after 24 hrs; format: functional; method in brief: as §1
Staphylococcus aureus [4] = assay: Antibacterial activity against methicillin-resistant Staphylococcus aureus ATCC 33591 assessed as change in bacterial burden at 5 mg/liter after 2 hrs; format: functional; method in brief: as §1
Staphylococcus aureus [5] = assay: Antibacterial activity against methicillin-susceptible Staphylococcus aureus ATCC 13709 assessed as change in bacterial burden at 5 mg/liter after 24 hrs; format: functional
Staphylococcus aureus [6] = assay: Antibacterial activity against methicillin-resistant Staphylococcus aureus ATCC 33591 assessed as change in bacterial burden at 2.5 mg/liter after 12 hrs; format: functional; method in brief: as §1
Staphylococcus aureus [7] = assay: Antibacterial activity against methicillin-resistant Staphylococcus aureus ATCC 33591 assessed as change in bacterial burden at 10 mg/liter after 4 hrs; format: functional; method in brief: as §1
Staphylococcus aureus [8] = assay: Antibacterial activity against methicillin-susceptible Staphylococcus aureus ATCC 13709 assessed as change in bacterial burden at 40 mg/liter after 8 hrs; format: functional
Staphylococcus aureus [9] = assay: Antibacterial activity against methicillin-susceptible Staphylococcus aureus ATCC 13709 assessed as change in bacterial burden at 5 mg/liter after 4 hrs; format: functional
Staphylococcus aureus [10] = assay: Antibacterial activity against methicillin-resistant Staphylococcus aureus ATCC 33591 assessed as bacterial regrowth at 1 times MIC after 24 hrs in presence of human albumin; format: functional, organism-based
Method in brief: (§2)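 Static time-kill in M-H broth, in M-H broth with 40 g/liter fatty-acid-free purified human albumin, or in M-H broth with inactivated 50% human serum. Inoculum approx. 5 × 10⁵ CFU/ml, drug at 0.5, 1, 2.5, 5, 10, 25 and 50× MIC, 37°C. Samples at 0, 3, 6, 12 and 24 h plated on blood agar, counted after 24 h. Detection limit 5 × 10¹ CFU/ml. Run in duplicate.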

[11] = Half life in in vitro kinetic model containing Mueller-Hinton broth and bacteria; format: physicochemical; conditions: in vitro kinetic model with bacteria
Method in brief: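 Drug levels in kinetic-model samples measured by agar-well diffusion bioassay with Bacillus stearothermophilus ATCC 3032: 24 h prediffusion at 22°C, then overnight at 55°C; samples and standards in triplicate; detection limit 1 mg/liter.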

Staphylococcus aureus [12] = assay: Antibacterial activity against methicillin-resistant Staphylococcus aureus ATCC 33591 assessed as bacterial killing at 10 times MIC after 24 hrs in PBS-nutrient depleted medium; format: functional, organism-based
Method in brief: (§3)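 Strain diluted in M-H broth to approx. 10⁵ CFU/ml and grown 6 h into log phase, then split. Broth tubes got drug at 10× MIC directly. PBS tubes were transferred to PBS and held 3 h more, then dosed at 10× MIC. Growth controls were run in each medium. Viable counts at 0, 3, 6, 9, 12 and 24 h. Run in duplicate.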

Staphylococcus aureus [13] = assay: Antibacterial activity against methicillin-resistant Staphylococcus aureus ATCC 33591 assessed as bacterial killing at 50 times MIC after 24 hrs in presence of human albumin; format: functional, organism-based; method in brief: as §2
Staphylococcus aureus [14] = assay: Antibacterial activity against methicillin-resistant Staphylococcus aureus ATCC 33591 assessed as change in bacterial burden at 20 mg/liter after 2 hrs; format: functional; method in brief: as §1
Staphylococcus aureus [15] = assay: Antibacterial activity against methicillin-resistant Staphylococcus aureus ATCC 33591 assessed as bacterial killing at 10 times MIC after 6 hrs in MH-broth; format: functional, organism-based; method in brief: as §3
Staphylococcus aureus [16] = assay: Antibacterial activity against methicillin-susceptible Staphylococcus aureus ATCC 13709 assessed as change in bacterial burden at 10 mg/liter after 24 hrs; format: functional; method in brief: as §1
Staphylococcus aureus [17] = assay: Antibacterial activity against methicillin-susceptible Staphylococcus aureus ATCC 13709 assessed as change in bacterial burden at 2.5 mg/liter after 2 hrs; format: functional
Staphylococcus aureus [18] = assay: Antibacterial activity against methicillin-susceptible Staphylococcus aureus ATCC 13709 assessed as change in bacterial burden at 10 mg/liter after 12 hrs; format: functional
Staphylococcus aureus [19] = assay: Antibacterial activity against methicillin-susceptible Staphylococcus aureus ATCC 13709 assessed as change in bacterial burden at 10 mg/liter after 2 hrs; format: functional; method in brief: as §1
Staphylococcus aureus [20] = assay: Antibacterial activity against methicillin-susceptible Staphylococcus aureus ATCC 13709 assessed as change in bacterial burden at 5 mg/liter after 8 hrs; format: functional
Staphylococcus aureus [21] = assay: Antibacterial activity against methicillin-susceptible Staphylococcus aureus ATCC 13709 assessed as bacterial regrowth at 0.25 times MIC; format: functional, organism-based
Method in brief: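 Static time-kill in cation-supplemented M-H broth, inoculum ~5 × 10⁵ CFU/ml, 37°C; samples at 0, 3, 6, 12 and 24 h plated on blood agar for viable counts (detection limit 5 × 10¹ CFU/ml); duplicate runs.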

Staphylococcus aureus [22] = assay: Antibacterial activity against methicillin-susceptible Staphylococcus aureus ATCC 13709 assessed as change in bacterial burden at 5 mg/liter after 6 hrs; format: functional
Staphylococcus aureus [23] = assay: Antibacterial activity against methicillin-susceptible Staphylococcus aureus ATCC 13709 assessed as bacterial regrowth at 5 mg/liter Cmax; format: functional, organism-based
Staphylococcus aureus [24] = assay: Antibacterial activity against methicillin-resistant Staphylococcus aureus ATCC 33591 assessed as bacterial killing at 0.5 to 50 times MIC after 24 hrs in presence of 50% human serum; format: functional, organism-based; method in brief: as §2
Staphylococcus aureus [25] = assay: Antibacterial activity against methicillin-susceptible Staphylococcus aureus ATCC 13709 assessed as change in bacterial burden at 20 mg/liter after 12 hrs; format: functional
Staphylococcus aureus [26] = assay: Antibacterial activity against methicillin-susceptible Staphylococcus aureus ATCC 13709 assessed as change in bacterial burden at 1 mg/liter after 12 hrs; format: functional; method in brief: as §1
Staphylococcus aureus [27] = assay: Antibacterial activity against methicillin-susceptible Staphylococcus aureus ATCC 13709 assessed as change in bacterial burden at 40 mg/liter after 2 hrs; format: functional; method in brief: as §1
[28] = Ratio of AUC in in vitro kinetic model containing Mueller-Hinton broth and methicillin-susceptible Staphylococcus aureus ATCC 13709 to MIC for methicillin-susceptible Staphylococcus aureus ATCC 13709 in bacterial regrowth stage; format: functional
Staphylococcus aureus [29] = assay: Antibacterial activity against methicillin-susceptible Staphylococcus aureus ATCC 13709 assessed as change in bacterial burden at 2.5 mg/liter after 12 hrs; format: functional
Staphylococcus aureus [30] = assay: Antibacterial activity against methicillin-susceptible Staphylococcus aureus ATCC 13709 assessed as change in bacterial burden at 20 mg/liter after 2 hrs; format: functional
Staphylococcus aureus [31] = assay: Antibacterial activity against methicillin-susceptible Staphylococcus aureus ATCC 13709 assessed as change in bacterial burden at 1 mg/liter after 6 hrs; format: functional
Staphylococcus aureus [32] = assay: Antibacterial activity against methicillin-susceptible Staphylococcus aureus ATCC 13709 assessed as change in bacterial burden at 1 mg/liter after 24 hrs; format: functional

## CCCCCCCCCCNCCN[C@@]1(C)C[C@H](O[C@H]2[C@H](Oc3c4cc5cc3Oc3ccc(cc3Cl)[C@@H](O)[C@@H](NC(=O)[C@@H](CC(C)C)NC)C(=O)N[C@@H](CC(N)=O)C(=O)N[C@H]5C(=O)N[C@H]3C(=O)N[C@H](C(=O)N[C@H](C(=O)O)c5cc(O)c(CNCP(=O)(O)O)c(O)c5-c5cc3ccc5O)[C@H](O)c3ccc(c(Cl)c3)O4)O[C@H](CO)[C@@H](O)[C@@H]2O)O[C@@H](C)[C@H]1O [TELAVANCIN]
Staphylococcus aureus [1]
  MIC: 1 µg/mL (≈ 0.57 µM)
Staphylococcus aureus [2]
  deltalog10CFU/ml: -3.8
Staphylococcus aureus [3]
  deltalog10CFU/ml: -2.9
Staphylococcus aureus [4]
  deltalog10CFU/ml: -0.9
Staphylococcus aureus [5]
  deltalog10CFU/ml: -4.7
Staphylococcus aureus [6]
  deltalog10CFU/ml: -4.2
Staphylococcus aureus [7]
  deltalog10CFU/ml: -2.2
Staphylococcus aureus [8]
  deltalog10CFU/ml: -4.7
Staphylococcus aureus [9]
  deltalog10CFU/ml: -2.3
Staphylococcus aureus [10]
  Activity: Active
[11]
  half-life: 480 min
Staphylococcus aureus [12]
  Activity: Active
Staphylococcus aureus [13]
  Activity: Active
Staphylococcus aureus [14]
  deltalog10CFU/ml: -1
Staphylococcus aureus [15]
  Activity: Active
Staphylococcus aureus [16]
  deltalog10CFU/ml: -4.5
Staphylococcus aureus [17]
  deltalog10CFU/ml: -1.1
Staphylococcus aureus [18]
  deltalog10CFU/ml: -4.5
Staphylococcus aureus [19]
  deltalog10CFU/ml: -1.2
Staphylococcus aureus [20]
  deltalog10CFU/ml: -4
Staphylococcus aureus [21]
  Activity: Active
Staphylococcus aureus [22]
  deltalog10CFU/ml: -3.4
Staphylococcus aureus [23]
  Activity: Active
Staphylococcus aureus [24]
  Activity: Active
Staphylococcus aureus [25]
  deltalog10CFU/ml: -4.6
Staphylococcus aureus [26]
  deltalog10CFU/ml: -2.6
Staphylococcus aureus [27]
  deltalog10CFU/ml: -1.9
[28]
  Activity: inactive
Staphylococcus aureus [29]
  deltalog10CFU/ml: -4.7
Staphylococcus aureus [30]
  deltalog10CFU/ml: -1.3
Staphylococcus aureus [31]
  deltalog10CFU/ml: -2
Staphylococcus aureus [32]
  deltalog10CFU/ml: -0.5
